Hits are enriched below; roughly 2% of the tested compounds scored in any of these assays.
PvdQ acylase = blocks Pseudomonas aeruginosa PvdQ acylase activity. purified PvdQ acylase, fluorescence plate reader. inhibition, % at 10 µM. hit rate 0.063% among 340,000. AID 488965; in the data active = inhibition above about 30%, passing the limit was not always enough;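 note: 0% = vehicle neutral wells and 100% = reference inhibitor wells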
IMP-1 inh = blocks Pseudomonas aeruginosa IMP-1 metallo-beta-lactamase; hit rate 0.45% among 290,000; AID 1556; purified IMP-1, nitrocefin hydrolysis, epi-absorbance fluorescence; inhibition, % at 5.6 µM;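 active = inhibition above the mean plus 3 SD of all compounds in the same screening run, cut at about 4.5% in these data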;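 note: 0% = IMP-1 with DMSO and 100% = DMSO wells lacking enzyme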
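Material – recombinant IMP-1 enzyme, purified · Amount – IMP-1 0.2 nM before substrate addition · Medium – HEPES buffer pH 7.1 with ZnSO4 and Brij 35 · Timing – 25 °C, 15 min preincubation, 25 min reaction · Measured by – plate fluorescence quenching by hydrolysis product, ex 480/em 530 nm · Read-out – percent enzyme inhibition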
VIM-2 inh = blocks Pseudomonas aeruginosa VIM-2 metallo-beta-lactamase. hit rate 0.89% among 290,000. purified VIM-2, nitrocefin hydrolysis, epi-absorbance fluorescence. inhibition, % at 5.6 µM;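 active = inhibition above the mean of all tested compounds plus 3 SD, cutoff set per screening run, cut at about 7.5% in these data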;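 note: red hydrolysis product quenches plate fluorescence so inhibitors raise well fluorescence; 0% = enzyme with DMSO and 100% = DMSO without enzyme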
ATG4B inhibitor = blocks human ATG4B protease cleavage of LC3 substrate. ATG4B cleavage of LC3-PLA2, NBD-HPC fluorescence, 1 h. hit rate 0.51% among 340,000. inhibition, % at 8.33 µM; in the data active = inhibition above about 40%
Target sequence (Q9Y4P1 whole entry, looked up): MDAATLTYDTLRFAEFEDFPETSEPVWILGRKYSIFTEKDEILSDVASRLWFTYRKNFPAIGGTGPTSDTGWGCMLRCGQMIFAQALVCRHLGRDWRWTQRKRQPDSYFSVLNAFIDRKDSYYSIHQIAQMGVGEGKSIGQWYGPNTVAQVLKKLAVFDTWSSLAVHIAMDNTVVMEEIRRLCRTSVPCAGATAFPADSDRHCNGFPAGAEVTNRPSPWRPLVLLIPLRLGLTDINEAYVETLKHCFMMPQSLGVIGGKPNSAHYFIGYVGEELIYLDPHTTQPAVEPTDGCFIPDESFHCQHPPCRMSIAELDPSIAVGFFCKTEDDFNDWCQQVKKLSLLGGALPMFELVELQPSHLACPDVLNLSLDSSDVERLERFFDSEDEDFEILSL
MIN6 prolif = MIN6 beta-cell proliferation induction | MIN6 cells proliferation, ATPlite luminescence, 48 h; cells starved in 0.2% serum; 100% = growth in 10% serum | hit rate 0.29% among 330,000 | proliferation, % at 10 µM;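 active = compounds whose signal lies at least 3.5 SD above the mean of all wells on their plate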;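 note: 0% = DMSO-treated cells in low-serum medium and 100% = 10% serum control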
HKDC1 inhibitor = HKDC1 (human) hexokinase inhibition. Q2TB90. recombinant HKDC1, G6PDH/diaphorase resazurin coupled fluorescence. inhibition, % at 20 µM. hit rate 0.16% among 340,000. AID 493160;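 active = inhibition above about 35% when tested at 20 µM, limit read from the data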;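 note: plate controls were DMSO wells with enzyme for no effect and DMSO wells lacking enzyme for full effect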
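test system = in-house recombinant HK5 (HKDC1) enzyme | amount = HKDC1 at 5 µg/mL | control set = DMSO-enzyme wells negative, buffer-substituted wells positive | compound = one dose of 20 µM, 1% DMSO | schedule = reaction time 90 min, room temperature, protected from light | technique = resorufin fluorescence at 613 nm | reagent = glucose with 1 mM ATP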
* hit, by the source's call; nt = not tested or not shown.

SMILES	PvdQ acylase	IMP-1 inh	VIM-2 inh	ATG4B inhibitor	MIN6 prolif	HKDC1 inhibitor
CSc1nnc(C)c(/C=C/Nc2ccc(F)cc2)n1	12.4	-1.4	-2.1	-7.8	-1.8	6.0
Cc1cc2ncn(C3CC(=O)N(Cc4ccc(N5CCCC5=O)cc4)C3=O)c2cc1C (stereo not drawn)	-16.0	-2.7	-4.3	-11.7	-3.4	13.2
Cc1cc(C(F)(F)F)n(-c2nc(C(=O)O)cs2)n1	-1.0	-5.1	-6.3	-1.9	-1.6	-4.3
CC(C)(C)c1ccc(C(=O)NC2CCN(Cc3ccccc3)CC2)cc1	9.7	-1.0	-1.6	-2.1	-2.9	-2.8
Cc1c(Br)c(=O)oc2c(C)c(O)ccc12	-1.7	-5.5	8.4*	5.9	3.9	-5.0
COCCN(C(=O)CSc1ncccn1)c1c(N)n(Cc2ccccc2)c(=O)[nH]c1=O	0.9	nt	nt	3.8	1.2	-6.8
COc1ccc(CCn2c(=N)c(C(=O)NCCN3CCOCC3)cc3c(=O)n4ccccc4nc32)cc1OC	-6.6	0.7	8.2*	-5.2	-1.4	-4.8
CC(c1ccccc1)C1CC(=O)N(c2cc(Cl)ccn2)C1=O (stereo not drawn)	-15.0	14.7*	-0.2	3.5	-2.0	1.6
CCOC(=O)N1CCN(S(=O)(=O)c2ccc(OCC(=O)OC)c(Cl)c2)CC1	5.4	5.0*	-0.8	-10.2	-4.1	-10.3
CCN1CCN(c2ccc(Nc3ccnc4ccccc34)cc2)CC1	6.3	nt	nt	5.5	-5.2	-0.7
CCc1ccc2c(c1)cc(CN(Cc1ccco1)C(C)=O)c1nnnn12	-2.7	0.3	0.8	1.8	10.8*	-1.6
COc1cc(/C=C2\SC(=S)N(C(C(=O)O)c3ccccc3)C2=O)ccc1O (stereo not drawn)	1.0	-5.2	6.7	6.9	-1.3	5.8
CCN(CC)CCOC(=O)c1ccc(N/C=C(/C#N)c2nc(-c3ccc(OC)cc3)cs2)cc1	3.5	0.5	-2.4	-20.8	-6.3	-1.0
O=C(Nc1cc2c(cc1C(=O)O)OCCCO2)c1ccc(C(F)(F)F)cc1	-16.4	-1.9	-3.5	9.7	0.0	-3.4
N#Cc1cc(-c2ccccc2)cnc1Cl	36.8*	-2.0	-1.2	2.4	0.0	-8.1
O=c1[nH]c(=O)n(Cc2ccccc2)c2c1CCC2	-26.2	5.0*	1.0	-0.1	-2.0	7.3
COC(=O)c1cc(C(=O)OC)cc(N2C(=O)CC(NNC(=O)c3ccccc3Cl)C2=O)c1 (stereo not drawn)	-8.5	-0.7	9.6*	1.1	0.0	-2.7
Clc1ccc(-c2ccccc2)cn1	-15.6	nt	nt	-8.9	-3.2	-2.5
O=C(Nc1cccc2c1C(=O)NC2=O)c1ccccc1[N+](=O)[O-]	-0.8	-1.1	-4.2	5.6	-2.4	-5.9
Cc1nc2nc(-c3cccnc3)nn2c(C)c1Cl	-10.6	-0.5	10.6*	-2.5	-3.6	-2.0
CCCn1c(C)nc2c(c1=O)c1nc3ccccc3nc1n2CCC1=CCCCC1	-0.6	-1.7	8.3*	-16.9	-5.6	10.1
Cc1cc(NC(=O)c2ccc(C#N)cc2)on1	4.2	-3.2	-2.7	8.8	-1.6	-5.3
O=C(COc1ccc(S(=O)(=O)N2CCOCC2)cc1Cl)NCc1ccco1	7.7	5.4*	-2.6	-2.8	2.2	1.5
Cc1cc(Nc2ccc(F)cc2)n2nc(C)nc2n1	-4.1	2.0	9.7*	1.8	0.6	-4.9
COc1cccc(-c2nn(C)c3sc(C(=O)NCc4ccc(C)o4)cc23)c1	-11.3	4.7*	-1.3	-15.9	-4.9	6.3
SMILES	PvdQ acylase	IMP-1 inh	VIM-2 inh	ATG4B inhibitor	MIN6 prolif	HKDC1 inhibitor
CCS(=O)(=O)CCSc1nc2ccccc2s1	-7.3	-3.8	-1.8	-1.1	-3.5	9.2
CSCc1ccc(C(=O)NCC(c2cccs2)N2CCOCC2)cc1 (stereo not drawn)	2.7	nt	nt	-0.5	-1.6	-6.4
COc1ccc(-c2c(C)nn3c(Cl)c(C)c(C)nc23)cc1	-3.2	-0.8	8.7*	-3.1	-3.9	-5.0
Cc1cc2oc(=O)c(CC(=O)O)c(C)c2c2occ(C(C)(C)C)c12	-12.7	3.6	10.8*	5.3	-5.4	10.9
Oc1c(CN2CCCCC2)cc(COCc2ccccc2)c2cccnc12	1.0	-2.3	12.1*	2.6	-5.8	-10.6
CC(=O)C1=C(c2ccc(Br)cc2)C(=O)c2ccccc2C1=O	2.3	-0.5	0.8	28.6	nt	82.7*
CCNC(=O)c1ccccc1-c1nc(-c2ccccc2)no1	4.2	-3.9	-0.9	-7.6	0.8	-5.3
CC(C)CCNC(=O)c1cc2c(=O)n3ccccc3nc2s1	-7.9	-2.4	4.8	0.4	1.7	4.2
CN1C(=O)C(C)(C)c2cc(S(=O)(=O)N3CCCC(C(=O)NCc4ccccc4Cl)C3)ccc21 (stereo not drawn)	-5.1	-1.5	0.1	-11.9	1.2	-5.9
Cn1c(-c2ccc3c(c2)OCO3)cnc1NCc1ccccc1	-8.2	-0.2	4.3	3.8	-4.1	3.1
Cc1nc(CC(=O)c2ccc(O)c(C)c2O)cs1	-1.4	-2.7	-0.3	-4.3	-2.5	-1.6
CCN(CC)C(C)C#CCC(c1ccccc1)c1ccccc1 (stereo not drawn)	nt	-0.9	-0.8	nt	nt	nt
COc1ccccc1NC(=O)CCS(=O)(=O)c1ccc2c(c1)NC(=O)C(C)S2 (stereo not drawn)	-16.0	-3.3	-2.6	-6.6	-1.4	-3.5
Cc1ccc(NCC(=O)c2ccc(C)cc2)cc1	-14.3	35.6*	6.4	2.8	-5.1	6.0
CCN1CCN(c2nnc(-c3ccc(F)cc3)c3ccccc23)CC1	6.9	-1.5	0.7	-7.8	0.0	-11.3
COc1ccc2c(c1)oc(=O)c1cc(OC)ccc12	-8.9	-0.6	-1.2	-18.6	0.9	-1.0
O=c1c(O)cccc2cc(O)c(O)c(O)c12	3.5	7.7*	5.3	5.8	-4.2	30.6
C[n+]1ccc(/C=C/c2ccc(Br)cc2)cc1	-3.4	8.3*	-3.1	-0.2	-4.9	-1.9
CSCC[C@H](NC(=O)N1CCn2c1nc1ccccc12)C(=O)NCc1ccc(F)cc1	-9.1	50.8*	-1.7	-16.0	-3.2	3.6
Cc1cc(-n2ccnc2)n2c(nc3ccccc32)c1C#N	-1.1	3.0	7.7*	-0.4	-1.2	10.0
O=C1c2cc(Br)ccc2N(Cc2ccc(Br)cc2)S(=O)(=O)C1c1cc(Cl)c(Cl)cc1[N+](=O)[O-] (stereo not drawn)	-16.4	nt	nt	68.2*	-5.9	1.5
COc1ccc(N2CCN(C(=O)c3cc4c(s3)-c3ccccc3S(=O)(=O)C4)CC2)cc1	-6.8	-3.6	-3.4	-2.8	4.6	-1.2
Cc1ccc2oc(=O)c3cc(C(=O)NCCCN4CCCCCC4)sc3c2c1	3.0	1.3	9.6*	4.2	-7.9	7.4
C/C(=N\NC(=O)c1nnn(-c2nonc2N)c1-c1cccs1)c1cccc(O)c1	10.6	-2.9	-3.9	-15.0	1.3	1.0

Source: PubChem (several laboratories)
